MEKK3 PB1 HTS = raises or lowers MEK5 binding to the human MEKK3 PB1 domain; Q99759; bead-based flow cytometry, Alexa488-MEK5 binding to MEKK3; actives lie on both sides; 0 = blocked by unlabeled MEK5, 100 = vehicle; binding response (% of control), % at 10 µM; 290,000 tested, 1.4% active;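 active = binding response more than 3 SD above or below the average of its plate-row segment, actives on both sides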;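 also: Alexa488 bead fluorescence after subtracting the streptavidin-only scavenger bead signal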
Target sequence (Q99759 whole entry, looked up, the tested form may be a part): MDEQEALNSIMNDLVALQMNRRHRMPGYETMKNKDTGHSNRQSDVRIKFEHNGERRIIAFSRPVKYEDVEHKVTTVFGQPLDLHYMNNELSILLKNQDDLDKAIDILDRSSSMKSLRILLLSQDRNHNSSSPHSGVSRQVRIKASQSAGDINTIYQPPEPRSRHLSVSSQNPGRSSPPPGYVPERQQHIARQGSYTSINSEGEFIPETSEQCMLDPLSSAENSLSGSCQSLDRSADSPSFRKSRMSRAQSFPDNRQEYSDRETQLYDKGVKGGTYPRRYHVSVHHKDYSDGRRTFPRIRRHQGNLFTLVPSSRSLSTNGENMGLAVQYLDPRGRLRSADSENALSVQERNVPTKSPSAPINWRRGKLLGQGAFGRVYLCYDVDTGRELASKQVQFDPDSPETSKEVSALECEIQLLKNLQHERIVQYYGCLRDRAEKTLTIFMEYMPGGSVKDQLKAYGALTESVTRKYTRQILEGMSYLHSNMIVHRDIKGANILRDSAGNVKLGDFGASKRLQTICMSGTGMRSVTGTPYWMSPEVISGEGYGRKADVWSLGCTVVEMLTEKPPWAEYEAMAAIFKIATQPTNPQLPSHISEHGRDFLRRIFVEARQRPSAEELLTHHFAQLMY
Lipid droplet = modulators of hepatic lipid droplet formation | 240,000 tested, 0.4% active | AML12 mouse hepatocytes, oleate lipid droplets, BODIPY imaging | inhibition, % at 6.5 µM | AID 1656;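 active = lipid droplet intensity inhibited by at least 50%, with more than 500 cells counted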
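material = mouse AML12 hepatocyte cell line, fixed after treatment | also added = 100 µM oleic acid challenge | doses = compound at 6.5 µM only | schedule = overnight exposure | technique = Image-based BODIPY and DAPI two-channel analysis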
MEKK2wt PB1 HTS = raises or lowers MEK5 binding to wildtype human MEKK2 PB1 domain; Q9Y2U5; bead flow cytometry, Alexa488-MEK5 binding to MEKK2 WT; actives lie on both sides; binding response (% of control), % at 10 µM; 290,000 tested, 1.1% active; in the data active = binding response below about 67% or above about 130%
MEKK2 mut-MEK5 = signal of MEK5 binding to mutant human MEKK2 PB1 domain | 290,000 tested, 0.35% active | bead flow cytometry, Alexa488-MEK5 binding to MEKK2 mutant | percent response, % at 10 µM; in the data active = percent response above about 24%, passing the limit was not always enough
MEKK2wt confirm = raises or lowers MEK5 binding to wildtype human MEKK2, retest | shares compounds with MEKK3 PB1 HTS | bead flow cytometry, Alexa488-MEK5 binding to MEKK2 WT; actives lie on both sides | binding response (% of control), % at 10 µM | 5,900 tested, 2.4% active | AID 1892; in the data active = binding response below about 16% or above about 210%; inactive = in between
MEKK2mut confirm = signal of MEK5 binding to mutant human MEKK2, retest. bead flow cytometry, Alexa488-MEK5 binding to MEKK2 mutant. 5,900 tested, 2% active. percent response, % at 10 µM. shares compounds with MEKK3 PB1 HTS. AID 1893; in the data active = percent response mostly above about 71%, no sharp cut-off; inactive = mostly below about 38%;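 also: higher means compound restores mutant binding toward wildtype level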
MEKK3-MEK5 inh = MEKK3-MEK5 PB1 inhibition, single concentration confirmation | shares compounds with MEKK3 PB1 HTS | bead flow cytometry, Alexa488-MEK5 binding to MEKK3; active compounds read low | binding response (% of control), % at 10 µM | 5,900 tested, 1.8% active | AID 1894;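 active = binding response below 72% of control, or above a set upper limit, though filed actives all read lower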;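 also: 100% = DMSO only wells and 0% = binding blocked by excess unlabeled MEK5; lower values mean stronger disruption of MEK5 binding to MEKK3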
* marks the source's active call; other numbers are inactive results; · = not tested or not shown; [ ] = another dose, or the depositor's remark. The list is not random: actives were taken first. Their share in the collection is about 2.6%.

SMILES | MEKK3 PB1 HTS | Lipid droplet | MEKK2wt PB1 HTS | MEKK2 mut-MEK5 | MEKK2wt confirm | MEKK2mut confirm | MEKK3-MEK5 inh
C[C@H](NC(=O)c1nc[nH]c1C(=O)N1CCN(c2ccccc2)CC1)C(=O)OC(C)(C)C | 79*[inhibitor] | -17 | 92 | -3 | 96 | -2 | 101
CCC(=O)N/N=C/c1ccc(-c2ccc([N+](=O)[O-])cc2)o1 | 62 | -5 | 64 | -14 | · | · | ·
Cc1cc(C)cc(NC(=S)N2C3CCCC2CC(NC(=O)C2CC2)C3)c1 (configuration not stated) | 98 | -27 | 95 | -6 | · | · | ·
COCCNC(=O)CN(C)S(=O)(=O)c1ccc2c(c1)OCCO2 | 7.0*[inhibitor] | -2 | 11*[inhibitor] | -14 | 104 | 3 | 106
Cc1cccc(NC(=O)CN2C(=O)N/C(=C/c3ccc(C)o3)C2=O)c1 | 129* | 3 | 105 | 1 | 103 | 4 | 99
CCOC(=O)C1CSC2(CCC(c3ccccc3)CC2)N1 (configuration not stated) | 146* | 6 | 136 | 9 | 99 | -2 | 98
S=C(NC1CCCCC1)N(CCc1ccccc1)CCc1ccccc1 | 107 | -44 | 125 | 51* | 108 | 0 | 101
COCCCNC(=O)Cn1cc(/C=C(\C#N)C(=O)NC2CCCC2)c2ccccc21 | 100 | 6 | 102 | 4 | · | · | ·
CN(Cc1ccccc1)c1ccc(N2C(=O)CCCC2=O)cc1[N+](=O)[O-] | 91 | 0 | 97 | -2 | · | · | ·
CCOC(=O)C1=C(O)c2ccccc2C(=O)/C1=C\c1ccc(C)cc1 | 68*[inhibitor] | -2 | 95 | 0 | 98 | 0 | 103
C#CCOCCOCCOCCNc1nc(N2CCN(C(=O)[C@H](Cc3ccc(O)cc3)n3cc([C@@H](N)C(C)CC)nn3)CC2)nc(N2CCN(C(=O)[C@H](CCCCN)n3cc([C@@H](N)CC(C)C)nn3)CC2)n1 (some centres not stated) | 101 | -6 | 137 | 19 | · | · | ·
OC(CNCC1CCCO1)Cn1c2ccc(Cl)cc2c2cc(Cl)ccc21 (configuration not stated) | 104 | · | 187* | 34 | 170 | 49 | 113
COc1ccc2c(c1)c(CC(=O)Nc1cccc(S(N)(=O)=O)c1)c(C)n2C(=O)c1ccc(Cl)cc1 | 103 | 7 | 107 | 4 | · | · | ·
CC(=O)OCC(=O)C1=CCC2C3CCC4=CC(=O)C=CC4(C)C3(F)C(OC(C)=O)CC12C (configuration not stated) | 62*[inhibitor] | -20 | 37*[inhibitor] | -2 | 103 | 0 | 102
CN(C)S(=O)(=O)c1cccc(NC(=S)Nc2cc(Cl)cc(Cl)c2)c1 | 111 | -1 | 150* | 10 | 114 | 3 | 107
O=S(=O)(Nc1ccc(C(F)(F)F)cn1)c1ccccc1 | 101 | 32 | 98 | 1 | · | · | ·
Cc1ccc(-c2cc(C(F)(F)F)c(C#N)c(=O)[nH]2)cc1 | 108 | -7 | 101 | 2 | · | · | ·
Cc1ccc(C2(CCNCc3ccc(N(C)C)cc3)CCOC(C(C)C)C2)cc1 (configuration not stated) | 111 | · | 149* | 17 | 125 | 6 | 105
Cc1c(/C=N/NC(=O)c2ccccc2O)c2ccccn2c1C(=O)c1ccc(F)cc1 | 142* | -41 | 108 | 1 | 89 | -11 | 98
CN(C)CCN1C(=O)c2oc3ccc(Cl)cc3c(=O)c2C1c1cccc(Br)c1 (configuration not stated) | 129* | -6 | 139* | 14 | 114 | 8 | 105
O=C(N1CCN(c2ccccc2)CC1)C12CC3CC(CC(C3)C1)C2 | 105 | · | 105 | 5 | · | · | ·
COc1cccc(CNC(=O)c2nnn(CC(=O)Nc3cccc(C)c3)c2N)c1 | 102 | -19 | 105 | 3 | · | · | ·
CCn1c(SCC(=O)N=Nc2c(O)[nH]c3ccccc23)nc2ccccc21 | 145* | -4 | 101 | 1 | 105 | 7 | 107
CCC(C)(C)n1nnnc1C(c1ccncc1)N1CCN(c2cccc(OC)c2)CC1 (configuration not stated) | 87 | -5 | 98 | -4 | · | · | ·
COc1ccc(N2CCN(C(CNC(=O)C(=O)NCc3ccc4c(c3)OCO4)c3ccco3)CC2)cc1 (configuration not stated) | 103 | 4 | 99 | -4 | · | · | ·
SMILES | MEKK3 PB1 HTS | Lipid droplet | MEKK2wt PB1 HTS | MEKK2 mut-MEK5 | MEKK2wt confirm | MEKK2mut confirm | MEKK3-MEK5 inh
CCOc1ccc(NC(=O)c2ccc(OC)cc2)cc1 | 126* | · | 112 | 6 | 99 | -1 | 97
Cc1ccc(NC(=S)N/N=C/c2ccc([N+](=O)[O-])s2)cc1 | 85 | 14 | 62*[inhibitor] | -7 | 73 | -14 | 94
Oc1ccc(N=Nc2cccc(Cl)c2)cc1C=Nc1ccc(N2CCOCC2)cc1 | 97 | 21 | 100 | 4 | · | · | ·
O=C(CCSCc1ccccc1F)NCc1ccc(F)cc1 | 107 | · | 109 | 9 | · | · | ·
OC(c1cc(-c2ccc(C(F)(F)F)cc2)nc(C(F)(F)F)c1)C1CCCCN1 (configuration not stated) | 111 | -13 | 165* | 57* | 153 | 32 | 103
O=C(CN1CCCCC1)Nc1c2c(nc3ccccc13)N(c1ccccc1)CC2 | 71 | -5 | 92 | -7 | · | · | ·
COc1cc(CN(CCN(C)C)Cc2ccccc2)ccc1OCc1ccccc1 | 106 | · | 138* | 10 | 126 | 14 | 106
Cc1cc(-c2nnnn2-c2ccc(F)cc2)no1 | 99 | 2 | 96 | -12 | · | · | ·
On1c(-c2ccccc2Cl)nc2ncccc21 | 101 | · | 101 | 4 | · | · | ·
CC1(C)OC(=O)N(c2ccccc2)C12C=Cc1c(ccc3ccccc13)O2 (configuration not stated) | 113 | -20 | 100 | 3 | · | · | ·
O=C(CCCn1c(=O)[nH]c2cc(Cl)ccc2c1=O)NCCCN1CCCC1=O | 103 | -22 | 101 | 3 | · | · | ·
COc1ccccc1N(CC(=O)N1CCOCC1)S(C)(=O)=O | 106 | 1 | 109 | 2 | · | · | ·
CC(=O)OCCCNc1cc(Sc2ccc(Cl)cc2)c2nonc2c1[N+](=O)[O-] | 132* | -2 | 104 | 0 | 95 | 0 | 95
O=C(CSc1nc2ccccc2[nH]1)NCC1CCCO1 (configuration not stated) | 97 | -16 | 102 | 12 | · | · | ·
COc1ccc(CCN(CC(=O)NCc2ccc(F)cc2)C(=O)c2snc(C(N)=O)c2N)cc1OC | 101 | 2 | 99 | -3 | · | · | ·
CCC[C@@H](CNC)NC[C@H](Cc1ccccc1)NCCCCc1ccccc1 | 104 | -5 | 154* | 8 | 146 | 27 | 106
COc1ccc(C#Cc2ccc3c(=O)c4ccccc4n(C)c3c2)cc1 | 97 | · | 79 | -5 | · | · | ·

Source: PubChem
